pIC50: −log10 of the molar value.
Experiments:
[1] = molecular target: GABA-A receptor; anion channel; experiment: Inhibition of [3H]-Ro- 15-1788 binding to GABA-A benzodiazepine receptor of rat cortical membranes; format: cell membranes, Membrane
How it was run: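 Rat (Sprague–Dawley, 250-300 g) cortical membranes, water-washed and frozen at -20 °C ≥18 h, then washed repeatedly in Krebs/HEPES pH 7.4. Incubated with 0.2-0.5 mg protein, [3H]-Ro 15-1788 (5 nM stock added), 10^-4 M nipecotic acid, 30 °C for 60 min. Nonspecific binding with 3 μM clonazepam. Filtration, scintillation counting.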

[2] = molecular target: GABA-A receptor; anion channel (Rattus norvegicus) (UniProt O09028+P15431+P18506+P18508+P19969+P20236+P23574+P23576+P28471+P28473+P30191+P62813+P63079+P63138+Q91ZM7+Q9ES14); experiment: Ratio of binding affinity to the GABA-A receptor in the presence and absence of GABA; format: protein-complex assay
How it was run: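 [3H]-Ro 15-1788 displacement in washed rat cortical membranes (Krebs/HEPES pH 7.4, nipecotic acid 10^-4 M, 30 °C, 60 min) run with and without GABA at 0.3 mM. Nonspecific binding was defined by 3 μM clonazepam, and read-out was filtration with scintillation counting. The value is the ratio of the affinities obtained with GABA and without it.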

[3] = molecular target: GABA-A receptor; anion channel; experiment: Inhibition of radiolabeled antagonist [3H]-Ro- 15-1788 binding to benzodiazepine receptor from rat cortical membranes; format: cell membranes, Membrane
How it was run: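 Rat (Sprague–Dawley, 250-300 g) cortical membranes, water-washed and frozen at -20 °C ≥18 h, then washed repeatedly in Krebs/HEPES pH 7.4. Nonspecific binding with 3 μM clonazepam. Filtration, scintillation counting.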

Row | SMILES | pIC50 [1] | GABA shift [2] | pIC50 [3]
1 | Cc1noc(-c2ncn3c2CN=C(c2ccccc2)c2ccccc2-3)n1 | 7.62 | 1.94 | 
2 | CC(C)c1noc(-c2ncn3c2CN(C)C(=O)c2c(F)cccc2-3)n1 |  | 2.31 | 7.17
3 | CC(C)c1nc(-c2ncn3c2CN=C(c2ccccc2)c2c(F)cccc2-3)no1 |  | 2.08 | 8.21
4 | CCc1nc(-c2ncn3c2CN=C(c2ccccc2)c2cc(Cl)ccc2-3)no1 |  | 2.43 | 7.36
5 | Cc1noc(-c2ncn3c2CN=C(c2ccccc2)c2cc(Cl)ccc2-3)n1 |  | 1.84 | 6.74
6 | CCc1nc(-c2ncn3c2CN=C(c2ccccc2)c2ccccc2-3)no1 |  | 2.11 | 7.80
7 | Cc1nc(-c2ncn3c2CN=C(c2ccccc2Cl)c2cc(Cl)ccc2-3)no1 |  | 1.83 | 7.70
8 | CC(C)c1nc(-c2ncn3c2CN(C)C(=O)c2ccccc2-3)no1 |  | 2.4 | 7.28
9 | CC(C)c1nc(-c2ncn3c2CN(C)C(=O)c2cc(F)ccc2-3)no1 |  | 2.76 | 7.37
10 | Cc1nc(-c2ncn3c2CN=C(c2ccccc2)c2c(Cl)cccc2-3)no1 |  | 1.44 | 8.89
11 | CC(C)(C)OC(=O)c1ncn2c1C1CCCN1C(=O)c1c(Br)cccc1-2 (stereo unspecified) |  | 1.34 | 9.22
12 | CCc1noc(-c2ncn3c2CN(C)C(=O)c2cc(F)ccc2-3)n1 |  | 2.34 | 6.98
13 | CCCc1noc(-c2ncn3c2CN(C)C(=O)c2cc(F)ccc2-3)n1 |  | 2 | 7.38
14 | Cc1nc(-c2ncn3c2CN(C)C(=O)c2cc(F)ccc2-3)no1 |  | 1.53 | 7.68
15 | Cc1noc(-c2ncn3c2CN(C)C(=O)c2c(F)cccc2-3)n1 |  | 1.85 | 7.66
16 | CCc1noc(-c2ncn3c2CN(C)C(=O)c2c(F)cccc2-3)n1 |  | 2.4 | 7.38
17 | CCc1noc(-c2ncn3c2CN=C(c2ccccc2)c2c(Cl)cccc2-3)n1 |  | 2.21 | 8.39
18 | CCCc1nc(-c2ncn3c2CN=C(c2ccccc2)c2cc(Cl)ccc2-3)no1 |  | 2.22 | 7.35

— ChEMBL document CHEMBL1124349, “Novel benzodiazepine receptor partial agonists: oxadiazolylimidazobenzodiazepines” (J Med Chem, 1989)
